Screening results from PubChem BioAssay.
GRK2 aptamer HTS: blocks RNA aptamer binding to human GRK2 | inhibition of aptamer binding, % at 10 µM | 330,000 tested, 0.59% active | AID 488847 | bead flow cytometry, FAM-aptamer displacement from GRK2;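 active means inhibition of aptamer binding above 40%, roughly 3 SD of noise, on plates passing a quality check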;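 further: median bead fluorescence of bound FAM aptamer so fluorescent compounds give negative values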
Target sequence (P25098 whole entry, looked up): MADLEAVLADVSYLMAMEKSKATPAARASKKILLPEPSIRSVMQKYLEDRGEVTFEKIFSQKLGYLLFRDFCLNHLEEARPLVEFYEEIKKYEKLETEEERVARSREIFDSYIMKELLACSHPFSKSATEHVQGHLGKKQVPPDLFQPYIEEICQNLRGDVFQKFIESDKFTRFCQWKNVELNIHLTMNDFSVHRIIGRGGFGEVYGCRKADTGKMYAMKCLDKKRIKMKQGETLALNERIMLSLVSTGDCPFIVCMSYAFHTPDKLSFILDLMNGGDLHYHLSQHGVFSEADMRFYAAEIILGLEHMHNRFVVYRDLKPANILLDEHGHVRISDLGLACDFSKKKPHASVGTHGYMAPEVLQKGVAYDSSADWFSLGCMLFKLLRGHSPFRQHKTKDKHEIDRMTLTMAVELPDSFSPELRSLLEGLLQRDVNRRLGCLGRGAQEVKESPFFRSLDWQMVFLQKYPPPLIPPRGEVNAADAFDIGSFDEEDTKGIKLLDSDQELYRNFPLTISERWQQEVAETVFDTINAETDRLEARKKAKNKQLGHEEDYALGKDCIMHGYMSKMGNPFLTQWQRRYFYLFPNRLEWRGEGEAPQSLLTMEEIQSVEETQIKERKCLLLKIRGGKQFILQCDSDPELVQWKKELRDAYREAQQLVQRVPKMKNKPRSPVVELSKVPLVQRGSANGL
H9c2 TAG inh: reduces triacylglycerol accumulation in H9c2 cells | inhibition, % at 12.5 µM | Nile Red lipid (TAG) fluorescence; cells loaded with 200 µM oleic acid | 230,000 tested, 0.66% active;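 active means pattern-corrected inhibition of lipid staining of at least 50% with the nuclear-stain viability signal not falling by more than 50%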
NTR1 ag: activates human neurotensin receptor 1; NTR1-U2OS beta-arrestin-GFP spot imaging, agonist mode; AID 493036; activation, % at 20 µM; P30989; 330,000 tested, 0.17% active;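 active means activation at or above 40% of the spot to cytoplasm intensity ratio, with at least 20 cells analyzed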
Lipid droplet: modulators of hepatic lipid droplet formation; inhibition, % at 6.5 µM; 240,000 tested, 0.4% active; AML12 mouse hepatocytes, oleate lipid droplets, BODIPY imaging;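 active means lipid droplet intensity inhibited by at least 50%, with more than 500 cells counted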
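Assay system: AML12 mouse liver cells | Compound dosing: One dose, 6.5 µM compound | Read-out basis: Droplet intensity reduction, % inhibition | Measured by: Fluorescence imaging, 20x objective, two fields per well | Schedule: Overnight treatment with compound plus oleate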
Arrestin-AP2 inh: human beta-arrestin and AP2 interaction inhibition; FITC-arrestin peptide / GST-AP2 beads, flow cytometry; AP2 beta2 appendage carries R879A mutation; inhibition, % at 10 µM; 340,000 tested, 0.31% active; AID 504490;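 active means inhibition above a set limit, near 3 SD of compounds lacking own fluorescence, cut at about 54% in these data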
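System: GST-AP2 R879A bound to glutathione beads, E. coli-expressed. Also added: 50 nM FITC-arrestin peptide. Schedule: compound with beads 12 min RT, then probe 1 h RT. Signal: bead flow cytometry, FITC channel. Read-out basis: percent response.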
Beta2AR agonist: human beta-2 adrenergic receptor agonism by FAP | P07550 | Am2.2-beta2AR cells, FAP receptor internalization, flow cytometry | response, % (concentration not given with the values) | 340,000 tested, 0.43% active | AID 504454;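 active means response above a set limit, near 3 SD of response in nonfluorescent compounds, cut at about 42% in these data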
Arr AP2 CP1: blocks beta-arrestin peptide binding to human AP2; shares compounds with Arrestin-AP2 inh; GST-AP2 beads, FITC arrestin peptide binding, flow cytometry; GST-fused beta2-adaptin appendage, R879A mutant; inhibition, % at 10 µM; 1,300 tested, 2% active; AID 504908;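 active means inhibition above a set limit, roughly 3 SD of non-fluorescent compound noise, cut at about 38% in these data; inactive means inhibition at or below that limit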;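 further: loss of bead fluorescence from 50 nM FITC arrestin peptide bound to appendage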
GST-FITC bead: disrupts GST binding to glutathione beads, arrestin-AP2 artifact; shares compounds with Arrestin-AP2 inh; GST-fluorescein binding to GSH beads, fluorescence, counter-screen; inhibition, % at 10 µM; 1,300 tested, 2% active;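 active means inhibition above 50%, about 3 SD of the inhibition seen with non-fluorescent compounds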;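 further: fluorescein maleimide labelled GST captured on 4 micron glutathione beads; higher means more loss of bead fluorescence from quenching or blocked binding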
Hits are given with their value; i = inactive; nt = not tested or not shown. Hits are enriched below; roughly 2% of the tested compounds scored in any of these assays.

SMILES	GRK2 aptamer HTS	H9c2 TAG inh	NTR1 ag	Lipid droplet	Arrestin-AP2 inh	Beta2AR agonist	Arr AP2 CP1	GST-FITC bead
O=C(Nc1ccc(Br)cc1)Nc1cnccn1	nt	i	i	i	i	i	i	nt
Cc1nc(C)c(C(=O)O)c(-c2cccs2)c1C(=O)O	i	i	i	i	74.3	i	i	i
Cc1cccc(C(=O)Oc2ccc(/C=N/NC(=O)Cc3ccc([N+](=O)[O-])cc3)cc2)c1	i	nt	i	i	105.5	i	i	58.7
Cc1ccc(S(=O)(=O)N2CCCCC2)cc1NC(=O)c1cc(=O)[nH]c2ccccc12	i	i	i	nt	67.1	i	i	i
O=C(c1ccc(S(=O)(=O)NCc2ccco2)cc1)N1CCN(Cc2ccccc2F)CC1	nt	i	i	nt	i	i	i	i
CN(C)c1ccc(N2C(=NC(=O)CC3CCCCC3)SC3CS(=O)(=O)CC32)cc1 (configuration not stated)	i	nt	i	i	i	i	nt	nt
CC(C)[C@H](NC(=O)OCc1ccccc1)C(=O)OCc1cc(=O)oc2cc(O)ccc12	i	i	i	i	i	i	nt	nt
Cc1c(N=Cc2c(O)n(C)c(=O)c3ccccc23)c(=O)n(-c2ccccc2)n1C	i	nt	i	nt	i	i	nt	nt
CCn1c(=O)n(CC)c2cc(N3CCCC3)c(NC(=O)c3cccc(OC)c3)cc21	i	nt	i	i	i	i	i	i
CCC1(c2ccccc2)ON(c2c(Br)cccc2Br)C1=O (configuration not stated)	i	i	i	nt	i	i	nt	nt
CCOC(=O)c1c(C)[nH]c(C(=O)CN2C(=O)C(=O)N(CC(C)C)C2=O)c1C	i	i	i	i	55.6	i	i	i
CCOC(=O)c1ccc(N=c2sc(C(=O)OC)cc(=O)n2C2CC2)cc1	i	i	i	nt	106.2	i	i	89.3
CCOc1ccc(S(=O)(=O)N2CCN(CC)CC2)cc1NC(=O)c1ccccc1F	i	nt	i	i	i	i	i	i
CC1CCCC(NC(=O)CN2CCN(S(=O)(=O)c3ccc(Br)s3)CC2)C1C (configuration not stated)	nt	i	i	nt	63.6	i	i	i
Cc1ccc(S(=O)(=O)NCC2COc3ccccc3O2)cc1 (configuration not stated)	i	nt	i	i	i	i	nt	nt
O=C(Cc1nnc(NC(=O)c2ccccc2)s1)N/N=C/c1cccc(O)c1	i	nt	i	i	i	i	nt	nt
Cc1cc(C)c(NC(=O)CSc2nnc(SCC(=O)Nc3c(C)cc(C)cc3C)n2N)c(C)c1	i	i	i	i	90.8	i	i	i
COc1cccc2[nH]c(C(=O)NC(C)c3ccccc3)cc12 (configuration not stated)	i	nt	i	i	i	i	nt	nt
Cc1ccc(S(=O)(=O)N2CCCC(C(=O)NCCc3ccccc3)C2)cc1 (configuration not stated)	i	nt	i	i	i	i	nt	nt
CCN(CC)S(=O)(=O)c1ccc2c(c1)nc(CCC(=O)Nc1cccc(C(F)(F)F)c1)n2CC	i	i	i	nt	85	i	i	i
Cc1ccc(NC(=O)Nc2cnccn2)c(C)c1	i	i	i	i	i	i	i	i
CCN(CC)c1ccc(C(=O)OCC(=O)Nc2cc3oc4ccccc4c3cc2OC)cc1	i	nt	i	i	i	i	i	i
CC(=O)NCCc1ccc(S(=O)(=O)Nc2ccc(NC(=O)c3ccc(F)cc3)cc2)cc1	i	nt	i	i	i	i	nt	nt
COc1ccccc1N1CCN(C(=O)CCc2nnc3ccc(N4CCC(C)CC4)nn23)CC1	i	nt	i	i	i	i	nt	nt
COCCNC(=O)c1cccc(S(=O)(=O)N2CC3(C)CC2CC(C)(C)C3)c1 (configuration not stated)	i	i	i	nt	62.6	i	i	i
SMILES	GRK2 aptamer HTS	H9c2 TAG inh	NTR1 ag	Lipid droplet	Arrestin-AP2 inh	Beta2AR agonist	Arr AP2 CP1	GST-FITC bead
COC(=O)c1ccccc1N(C)S(=O)(=O)c1cc2c3c(c1)CCC(=O)N3CCC2	i	i	i	nt	i	i	nt	nt
O=[N+]([O-])c1ccc(CN2CCN(c3ccc4ccccc4n3)CC2)cc1	i	i	i	i	54	i	i	i
COC(=O)Cc1c(C)c2ccc(O)c(CN3CCCC(C)C3)c2oc1=O (configuration not stated)	i	i	i	i	104.9	i	i	i
Cc1cc(NC(=O)/C=C/c2ccccc2Cl)n(-c2nc3ccccc3[nH]2)n1	i	nt	i	i	100.6	i	i	i
CC(C(=O)Nc1ccc2c(c1)OCO2)c1ccc([N+](=O)[O-])cc1 (configuration not stated)	i	i	i	i	64.6	i	i	i
N#Cc1c(NC(=O)CSc2ncnc3c2cnn3-c2ccccc2Cl)sc2c1CCCC2	i	i	i	nt	59.7	i	i	i
COc1cccc(C(=O)Nc2cc3c(cc2N2CCOCC2)n(C)c(=O)n3C)c1	i	nt	i	i	i	i	i	i
O=C(c1ccc(S(=O)(=O)NCc2ccco2)cc1)N1CCN(Cc2ccccc2)CC1	i	i	i	i	59	i	i	i
Nc1nn(-c2ccccc2)c(N)c1N=Nc1ccccc1F	i	nt	i	i	56.2	i	i	i
Cc1ccc2nc(-c3cccs3)oc(=O)c2c1	i	i	i	i	i	i	nt	nt
COc1ccccc1NC(=O)C1CCN(S(=O)(=O)c2cccc3nonc23)CC1	i	nt	i	i	i	i	nt	nt
N#Cc1c(N)sc(=S)c2c1CCCC2	i	i	i	nt	89.2	i	i	i
COc1cc(/C=N/N2CCCCC2)cc([N+](=O)[O-])c1O	i	nt	i	i	i	i	nt	nt
CCn1c(=O)n(CC)c2cc(N3CCCC3)c(NC(=O)c3ccc(F)cc3)cc21	i	nt	i	i	i	i	i	i
COc1cc2c(cc1NC(=O)COCC(=O)O)oc1ccccc12	i	nt	i	i	i	i	nt	nt
COC(=O)C1=C(NC(=O)COc2ccc(Cl)cc2Cl)CCS1	i	i	i	i	66.5	i	i	i
COc1ccc(NC(=O)CC(C)CC(=O)NCc2ccccc2)c(OC)c1 (configuration not stated)	i	i	i	i	61.5	i	i	i
COc1cc(/C=N/Nc2ccc(C(=O)O)cc2)cc(OC)c1OC	i	i	i	i	i	i	nt	nt
COc1cc(C)c(S(=O)(=O)N2CCCC2)cc1C(C)C	i	i	i	i	57.2	i	i	i
COc1ccc(Cn2c(=O)[nH]c3cc(C(=O)NCCc4ccc(S(N)(=O)=O)cc4)ccc3c2=O)cc1	i	i	i	i	110	i	i	i
COc1cccc(NC(=O)Nc2cnccn2)c1	i	i	i	i	i	i	i	i
CCN(CC)C(=O)CSc1nnc2nnc3cc(C)ccc3n12	i	i	i	i	57	i	i	i
CCOc1ncccc1C(=O)Nc1cccc(S(=O)(=O)N2CCCCC2)c1	i	i	i	nt	i	i	i	i
O=C(Cn1cnc(S(=O)(=O)N2CCCC2)c1)Nc1ccc(OC(F)(F)F)cc1	i	nt	i	i	66.5	i	i	i
